ChEMBL document CHEMBL1148119, “Monoterpene hydroperoxides with trypanocidal activity from Chenopodium ambrosioides” (J Nat Prod, 2002)
≈ marks a conversion by molar mass, not a printed value. Calls of active or inactive are those of the source. No cut-off for these calls is given here.

Key:
[1] = tested on: Trypanosoma cruzi; test: Trypanocidal activity against Trypanosoma cruzi Tulahuen epimastigotes up to 400 uM after 24 hrs; assay type: functional, organism-based
In short: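 Tulahuen epimastigotes maintained in GIT medium with hemin (12.4 μM). Parasite suspension incubated 24 h with sample in EtOH plus autoclaved saline. Motility checked by microscopy (×100) and minimum lethal concentration (MLC) recorded. Duplicate assays; gentian violet positive control.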

[2] = tested on: Trypanosoma cruzi; test: Antitrypanosomal activity against Trypanosoma cruzi trypomastigotes infected in human HeLa cells assessed as number of amastigotes per infected cell at 1 ug/mL after 4 days by HeLa cell-infection assay; assay type: functional
In short: (§1)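 HeLa cells (5 × 10^3 cells/mL/well) grown on coverslips 2 days at 37 °C, 5% CO2, then infected with T. cruzi trypomastigotes (1.2 × 10^4 parasites/well). Compound in ethanol (10 µL) added right after infection. Day 4: fixed, Diff-Quik stained, mounted. >200 host cells in random fields scored for % infected cells (>1 amastigote) and mean amastigotes per infected cell. Mean ± SE.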

[3] = tested on: HeLa; test: Cytotoxicity against human HeLa cells at 10 ug/mL; assay type: cell-based
[4] = tested on: Trypanosoma cruzi; test: Antitrypanosomal activity against Trypanosoma cruzi trypomastigotes infected in human HeLa cells assessed as inhibition of infection at 1 ug/mL after 4 days by HeLa cell-infection assay; assay type: functional; set-up: scale not given: the % may be the effect or the level left; in short: as §1
[5] = tested on: Trypanosoma cruzi; test: Antitrypanosomal activity against Trypanosoma cruzi trypomastigotes infected in human HeLa cells assessed as inhibition of amastigotes proliferation at 1 ug/mL after 4 days by HeLa cell-infection assay; assay type: functional, organism-based; in short: as §1
[6] = tested on: Trypanosoma cruzi; test: Trypanocidal activity against Trypanosoma cruzi Tulahuen epimastigotes assessed as minimal lethal concentration after 24 hrs; assay type: functional
In short: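 Tulahuen epimastigotes kept in GIT medium with hemin (12.4 µM). Parasites in medium (10 µL) incubated with sample in EtOH (5 µL) plus autoclaved saline (185 µL) for 24 h. Motility checked by microscopy (×100). MLC taken as minimum lethal concentration. Duplicates; gentian violet positive control.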

[7] = tested on: Trypanosoma cruzi; test: Antitrypanosomal activity against Trypanosoma cruzi trypomastigotes infected in human HeLa cells assessed as infection rate at 1 ug/mL after 4 days by HeLa cell-infection assay; assay type: functional; in short: as §1

With C=C(C)[C@@H]1C=C[C@](C)(O)CC1 the Activity [1] was “inactive”.

For C=C(C)[C@H]1CCC(=C)[C@@H](O)C1, the Activity [1] was “inactive”.

In the case of C=C(C)[C@H]1CCC(=C)[C@H](OO)C1, the Activity [2] is reported as 18.6, the Activity [3] is reported as “Toxic” and the Activity [4] is reported as 63%. The Activity [5] was “inactive”, the MLC [6] was 1.6 µM (≈ 0.269 µg/mL) and the Activity [7] was 4.4%.

C=C(C)[C@@H]1C=C[C@](C)(OO)CC1 was tested, and the Activity [2] was 19.1, the Activity [3] was “Toxic” and the Activity [4] was 88%. For the same compound, the Activity [5] was “inactive”, the MLC [6] was 3.1 µM (≈ 0.522 µg/mL) and the Activity [7] was 1.5%.

With C=C(C)[C@@H]1C=C[C@@](C)(O)CC1 the Activity [1] was “inactive”.

In the case of Oc1ncnc2[nH]ncc12 [ALLOPURINOL], the Activity [2] is reported as 10.9, the Activity [5] is reported as “inactive” and the Activity [7] is reported as 7%.

C=C(C)[C@H]1CCC(=C)[C@H](O)C1 was tested, and the Activity [1] was “inactive”.

For CC(C)C12C=CC(C)(CC1)OO2 (stereo unspecified) [ASCARIDOLE], the Activity [2] was 22.8, the Activity [5] was “inactive” and the MLC [6] was 23 µM (≈ 3.87 µg/mL). The Activity [7] was 8.5%.

Compound CN(C)c1ccc(C(=C2C=CC(=[N+](C)C)C=C2)c2ccc(N(C)C)cc2)cc1.[Cl-] [GENTIAN VIOLET] has an MLC [6] of 6.3 µM.

C=C(C)[C@@H]1C=C[C@@](C)(OO)CC1 was tested, and the Activity [2] was 12, the Activity [3] was “Toxic” and the Activity [4] was “Active”. The Activity [5] was “inactive”, the MLC [6] was 0.8 µM (≈ 0.135 µg/mL) and the Activity [7] was 0.13%.

Compound C=C(C)[C@H]1CCC(=C)[C@@H](OO)C1 has an MLC [6] of 1.2 µM (≈ 0.202 µg/mL).
